Data set [1] can be described thus: Kinetic solubility of the compound in pH 7.4 phosphate buffered saline. The class given is physicochemical. The conditions noted are these: read-out: Kinetic_solubility. In a few lines: (§1)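 Kinetic solubility was run in PBS at pH 4.0 and at pH 7.4 under a standard contract protocol. Compound concentration was measured by LC-MS/MS.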
Data set [2] in a line: Half life in human liver microsomes at 1 uM by LC-MS/MS analysis.
Data set [3] is described as follows: Kinetic solubility of the compound in pH 4 phosphate buffered saline. It counts as physicochemical. The note with it: read-out: Kinetic_solubility. In outline: as §1
Data set [4] can be described thus: Inhibition of Hedgehog signaling pathway in mouse ASZ001 cells assessed as reduction in […] Gli1 mRNA expression after 48 hrs by q-PCR analysis. It counts as cell-based. The conditions noted are these: ASZ001, 48 h.
Data set [5] is described as follows: Inhibition of Hedgehog signaling pathway in mouse C3H10T1/2 cells assessed as reduction in oxysterol-induced Gli1 mRNA expression after 24 hrs by q-PCR analysis. It counts as cell-based. The note with it: C3H 10T1/2, 24 h.
Data set [6] has as its target T1, Vitamin D3 receptor (Mus musculus, UniProt P48281).
T1 sequence (P48281 whole entry): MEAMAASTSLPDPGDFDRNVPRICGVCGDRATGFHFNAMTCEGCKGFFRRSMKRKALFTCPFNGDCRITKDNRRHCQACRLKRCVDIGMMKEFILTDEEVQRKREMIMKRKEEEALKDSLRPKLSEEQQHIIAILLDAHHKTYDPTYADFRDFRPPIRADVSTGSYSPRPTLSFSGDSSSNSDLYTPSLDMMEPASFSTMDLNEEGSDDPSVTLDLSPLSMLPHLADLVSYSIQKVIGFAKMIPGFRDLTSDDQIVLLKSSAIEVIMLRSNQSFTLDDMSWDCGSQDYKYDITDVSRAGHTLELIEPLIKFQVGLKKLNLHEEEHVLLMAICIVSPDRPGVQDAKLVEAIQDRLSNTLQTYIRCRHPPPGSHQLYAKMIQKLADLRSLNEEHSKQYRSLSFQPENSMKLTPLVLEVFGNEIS
Nature of the data set: Activation of VDR in mouse ASZ001 cells assessed as change in Cyp24A1 mRNA expression after 48 hrs by q-PCR analysis. It counts as cell-based. In a few lines: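 In ASZ001 cells, full dose-response Cyp24A1 mRNA measurement by qPCR was done relative to DMSO control (1.0). EC50 values are mean ± SEM of at least two separate experiments performed in triplicate.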

The species named for data set [7] is Mus musculus. Briefly: Inhibition of Hedgehog signaling pathway in mouse C3H10T1/2 cells assessed as residual oxysterol-induced Gli1 mRNA expression at 5 uM after 24 hrs by q-PCR analysis relative to oxysterol alone.
For data set [8], the target named is T2, Vitamin D3 receptor (Mus musculus) (UniProt P48281).
T2 sequence (whole entry): T1 sequence (P48281 whole entry)
Briefly: Activation of VDR in mouse ASZ001 cells assessed as change in Cyp24A1 mRNA expression at 5 uM after 48 hrs by q-PCR analysis relative to control. It counts as cell-based.

Data set [9] has as its target T2, Vitamin D3 receptor (Mus musculus). Nature of the data set: Activation of VDR in mouse C3H10T1/2 cells assessed as change in Cyp24A1 mRNA expression at 5 uM after 24 hrs by q-PCR analysis relative to control. It counts as cell-based.
A short description of data set [10]: Clearance in human liver microsomes assessed per mg protein at 1 uM by LC-MS/MS analysis.
In data set [11] the test system is Medulloblastoma cell. Briefly: Antiproliferative activity against medulloblastoma cells derived from conditional patched knockout mouse after 48 hrs by [3H]-thymidine incorporation assay. The class given is functional. In a few lines:
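Primary tumour cells from Math1-Cre;Ptc fl/fl medulloblastoma were isolated and cultured in vitro, then incubated with analogue for 48 h in a proliferation assay. GI50 is mean ± SEM of at least two separate experiments performed in triplicate.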

In brackets after ≈: the same amount, converted by molar mass.

In the case of `COC(C)(C)CCC[C@@H](C)[C@H]1CC[C@H]2[C@@H](OC(=O)c3cccc(O)c3)CCC[C@]12C`, the solubility kinetic in data set [1] amounted to 0.0023 µg/mL (≈ 0.00552 µM); in data set [3], 0.0027 µg/mL (≈ 0.00648 µM). In data set [2] (microsomes), this compound displayed a half-life at 1 µM of 49 min. Moreover, the IC50 stood at 1000 nM in data set [4] and 1600 nM in data set [5]. Further, the EC50 in data set [6] was over 10000 nM. Also, the % Gli1 activity in [7] came out at 0.7%. In addition, the Activity in data set [8] and in data set [9] was 14% in each case. In addition, in data set [10], the CLH came to 15.

In data set [11], `C[C@H](CCCC(C)(C)O)[C@H]1CC[C@H]2[C@H](CNc3cccc(O)c3)CCC[C@]12C` yielded a concentration for 50% growth inhibition (GI50) of 1600 nM. The values for the IC50 in [4] and in [5] were 1300 nM and 1700 nM, respectively. Moreover, the EC50 in [6] is over 10000 nM. Besides, in data set [7], the % Gli1 activity worked out at 4.1%. Besides, the Activity in [8] is 8.4%; in data set [9], 34%.

For the compound `CC(C)CCC[C@@H](C)[C@H]1CC[C@H]2[C@@H](NCc3ccc(O)cc3)CCC[C@]12C`, the concentration for half-maximal inhibition (IC50) in [4] amounted to 300 nM; in [5], 3100 nM. In addition, the % Gli1 activity in data set [7] was determined as 4.6%. For the same compound, the Activity is 1.1% in [8] and 24% in data set [9].

Turning to `CC(C)CCC[C@@H](C)[C@H]1CC[C@H]2[C@@H](Nc3ccc4c(c3)OCO4)CCC[C@]12C`, the % Gli1 activity in data set [7] was 110%. Also, the Activity in [9] worked out at 6.1%.

On to `COc1ccc(N[C@H]2CCC[C@]3(C)[C@@H]([C@H](C)CCCC(C)C)CC[C@@H]23)cc1`, for which the % Gli1 activity in data set [7] was determined as 73%. Besides, in data set [9], the Activity is 2.4%.

As to `COC(C)(C)CCC[C@@H](C)[C@H]1CC[C@H]2[C@H](CNc3cccc(O)c3)CCC[C@]12C`, the solubility kinetic in [1] was found to be 0.12 µg/mL (≈ 0.299 µM); in data set [3], 0.06 µg/mL (≈ 0.149 µM). Besides, the half-life at 1 µM in [2] (liver microsomes) came out at 43 min. For the same compound, the half-maximal inhibitory concentration (IC50) came to 700 nM in [4] and 1100 nM in data set [5]. In [6], the EC50 was 600 nM. The % Gli1 activity in data set [7] came out at 3.7%. Moreover, the Activity in data set [8] was 2400%; in data set [9] it was 27%. In addition, the CLH in data set [10] worked out at 16.

In data set [11], `C[C@H](CCCC(C)(C)O)[C@H]1CC[C@H]2[C@@H](Nc3cccc(O)c3)CCC[C@]12C` had a GI50 of 5300 nM. Further, the figures for the IC50 in [4] and in data set [5] were 100 nM and 1300 nM, respectively. Also, the EC50 in [6] came out at 100 nM. Further, in data set [7], the % Gli1 activity was 5.9%. The Activity in [8] and in data set [9] was over 30000% in each case.

In the case of `CC(C)CCC[C@@H](C)[C@H]1CC[C@H]2[C@@H](NC(=O)c3cccc(O)c3)CCC[C@]12C`, the solubility kinetic in data set [1] was 0.68 µg/mL (≈ 1.76 µM); in [3], 0.27 µg/mL (≈ 0.7 µM). Besides, the half-life at 1 µM in data set [2] (liver microsomes) is over 231 min. Further, the CLH in [10] was under 3.

Consider `COC(C)(C)CCC[C@@H](C)[C@H]1CC[C@H]2[C@@H](Nc3cccc(O)c3)CCC[C@]12C`, for which the solubility kinetic in [1] amounted to 0.014 µg/mL (≈ 0.0361 µM); in [3], 0.017 µg/mL (≈ 0.0439 µM). Besides, the half-life at 1 µM in data set [2] (liver microsomes) is over 231 min. For the same compound, the values for the IC50 in data set [4] and in data set [5] were 600 nM and 2300 nM, respectively. In [6], the EC50 worked out at 700 nM. In [7], the % Gli1 activity stood at 3.3%. The values for the Activity in data set [8] and in [9] were 11000% and 89%, respectively. In data set [10], this compound came in with a CLH of under 3.

As to `CC(C)CCC[C@@H](C)[C@H]1CC[C@H]2[C@@H](Nc3ccccc3)CCC[C@]12C`, in [7], the % Gli1 activity was found to be 98%. Moreover, the Activity in data set [9] amounted to 1.2%.

Consider `COc1cccc(N[C@H]2CCC[C@]3(C)[C@@H]([C@H](C)CCCC(C)C)CC[C@@H]23)c1`, for which the % Gli1 activity in data set [7] was 110%. Further, in [9], the Activity worked out at 1.9%.

Take `C[C@H](CCCC(C)(C)O)[C@H]1CC[C@H]2[C@H](CNc3ccc(O)cc3)CCC[C@]12C`: the IC50 was found to be 500 nM in [4] and 400 nM in data set [5]. In data set [6], the EC50 amounted to 1300 nM. In addition, the % Gli1 activity in [7] is 5.6%. The Activity in [8] came out at 140%; in data set [9], 6.1%.

The values are drawn from ChEMBL document CHEMBL4382241, “Synthesis and evaluation of third generation vitamin D3 analogues as inhibitors of Hedgehog signaling” (Eur J Med Chem, 2019).
